Measured values taken from ChEMBL document CHEMBL4602675, “The Marine Natural Product Manzamine A Inhibits Cervical Cancer by Targeting the SIX1 Protein” (J Nat Prod, 2020).
Activity calls are given as the source filed them. No cut-off for these calls is given here.

What was measured:
[1] = tested on: SiHa; assay: Antiproliferative activity against human SiHa cells assessed as reduction in cell viability at 2 to 4 uM incubated up to 72 hrs by CellTiter-Glo assay; format: functional, cell-based
[2] = tested on: Keratinocyte; assay: Cytotoxicity against human Keratinocytes assessed as reduction in cell viability at 4 uM incubated up to 72 hrs by trypan blue staining based cell counting assay
[3] = tested on: C-33-A; assay: Antiproliferative activity against human C33A cells assessed as reduction in cell viability at 2 to 4 uM incubated up to 72 hrs by CellTiter-Glo assay; format: functional, cell-based
[4] = tested on: HeLa; assay: Antiproliferative activity against human HeLa cells assessed as reduction in cell viability at 2 to 4 uM incubated up to 72 hrs by CellTiter-Glo assay; format: functional, cell-based
[5] = tested on: Ca-Ski; assay: Antiproliferative activity against human CaSki cells assessed as reduction in cell viability at 2 to 4 uM incubated up to 72 hrs by CellTiter-Glo assay; format: functional, cell-based
[6] = molecular target: Casein kinase II subunit alpha (Homo sapiens) (UniProt P68400); conditions: SiHa, 40 uM
Chain of Casein kinase II subunit alpha (Homo sapiens) (P68400 whole entry, looked up): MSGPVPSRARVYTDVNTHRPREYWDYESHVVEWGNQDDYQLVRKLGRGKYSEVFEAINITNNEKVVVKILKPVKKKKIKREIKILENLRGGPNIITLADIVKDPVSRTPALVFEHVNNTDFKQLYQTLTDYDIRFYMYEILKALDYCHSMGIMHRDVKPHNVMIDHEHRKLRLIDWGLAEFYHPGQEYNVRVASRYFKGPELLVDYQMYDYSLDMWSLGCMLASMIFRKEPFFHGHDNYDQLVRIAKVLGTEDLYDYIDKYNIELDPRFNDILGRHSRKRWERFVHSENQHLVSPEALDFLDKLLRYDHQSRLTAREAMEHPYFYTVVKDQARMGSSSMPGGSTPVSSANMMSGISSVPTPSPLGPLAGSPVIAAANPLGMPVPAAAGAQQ

[7] = molecular target: Casein kinase II subunit alpha (Homo sapiens) (UniProt P68400); conditions: HeLa, 40 uM
[8] = molecular target: T1, Homeobox protein SIX1 (Homo sapiens) (UniProt Q15475); assay: Inhibition of SIX1 in human SiHa cells at 40 uM after 48 hrs by Western blot analysis; format: cell-based
T1 sequence (whole entry): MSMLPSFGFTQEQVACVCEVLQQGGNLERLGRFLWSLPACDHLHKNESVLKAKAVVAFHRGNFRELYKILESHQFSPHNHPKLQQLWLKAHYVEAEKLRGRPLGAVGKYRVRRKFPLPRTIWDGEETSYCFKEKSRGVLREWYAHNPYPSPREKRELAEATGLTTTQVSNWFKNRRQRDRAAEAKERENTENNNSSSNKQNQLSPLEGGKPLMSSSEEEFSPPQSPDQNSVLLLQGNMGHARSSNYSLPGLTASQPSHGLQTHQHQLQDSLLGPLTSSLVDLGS
How it was run: (§1)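 Cells seeded at 1 × 10^6 per 100 mm dish and treated next day at 10, 20 or 40 μM for 48 h. Harvested by trypsinization, PBS-washed, and lysed in RIPA buffer with protease inhibitors. Equal protein by colorimetric assay went to SDS-PAGE and PVDF. Primary antibody 1:500, blocked and diluted in 5% nonfat milk/TBST (SIX1) or 3% BSA (CK2α). HRP secondary 1:2000; chemiluminescent detection.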

[9] = molecular target: T1, Homeobox protein SIX1 (Homo sapiens); assay: Inhibition of SIX1 in human HeLa cells at 40 uM after 48 hrs by Western blot analysis; format: cell-based; how it was run: as §1
[10] = molecular target: Casein kinase II subunit alpha (Homo sapiens) (UniProt P68400); conditions: Ca-Ski, 40 uM
[11] = molecular target: Casein kinase II subunit alpha (Homo sapiens) (UniProt P68400); conditions: C-33-A, 40 uM
[12] = molecular target: T1, Homeobox protein SIX1 (Homo sapiens); assay: Inhibition of SIX1 in human C33A cells at 40 uM after 48 hrs by Western blot analysis; format: cell-based; conditions: C-33-A; how it was run: as §1
[13] = molecular target: T1, Homeobox protein SIX1 (Homo sapiens); assay: Inhibition of SIX1 in human CaSki cells at 40 uM after 48 hrs by Western blot analysis; format: cell-based; conditions: Ca-Ski; how it was run: as §1
[14] = Toxicity in po dosed mouse; format: organism-based; conditions: in vivo

Compound	Activity [1]	Activity [3]	Activity [4]	Activity [5]	other results
Oc1cccc2c1[nH]c1c(C3=C[C@@]4(O)CC/C=C\CCCCN5CC[C@@H]3[C@]3(C[C@@H]6/C=C\CCCCN6[C@H]34)C5)nccc12	Active	Active	Active	Active	Activity [2]: Toxic
O=C1CCCN2[C@@H](CC1)C[C@]13CN4CCCC/C=C\CC[C@](O)(C=C(c5nccc6c5[nH]c5c(O)cccc56)[C@@H]1CC4)[C@H]23	inactive	inactive	inactive	inactive	
O=CC1=C[C@@]2(O)CC/C=C\CCCCN3CC[C@@H]1[C@]1(C[C@@H]4/C=C\CCCCN4[C@H]12)C3	inactive	inactive	inactive	inactive	
O=c1cc(-c2ccc(O)cc2)oc2cc(O)cc(O)c12					inhibition [6]: Active; inhibition [7]: Active; inhibition [8]: Active; inhibition [9]: Active; inhibition [10]: Active; inhibition [11]: Active; inhibition [12]: Active; inhibition [13]: Active
O[C@]12C=C([C@H]3NCCc4c3[nH]c3ccccc43)[C@@H]3CCN(CCCC/C=C\CC1)C[C@@]31C[C@@H]3/C=C\CCCCN3[C@H]12	inactive	inactive	inactive	inactive	
CC(=O)Nc1ccc(O)cc1 [ACETAMINOPHEN]					LD50 [14]: 338 mg/kg
